Experimental findings from ChEMBL document CHEMBL4346727, “Synthesis and pharmacological evaluation of novel N-Mannich bases derived from 5,5-diphenyl and 5,5-di(propan-2-yl)imidazolidine-2,4-dione core” (Bioorg Med Chem Lett, 2019) are described below.

Structures are written as SMILES. Active and inactive are the calls of the source. Unless noted, the calls are words filed in the database; no cut-off is given here.

Data set [1] can be described thus: Neurotoxicity in ip dosed CD1 mouse and measured after 0.5 hrs by rotarod test. The data set is classed as toxicity, organism-based. The note with it: in vivo. The method in brief:
(§1)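 Mice dosed intraperitoneally at 30, 100 and 300 mg/kg, then tested on the rotarod at 0.5 h and 4 h. The value recorded is the minimum dose at which neurotoxicity appeared. A dash means no neurotoxicity at the top dose of 300 mg/kg.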
(In the rotarod test animals must keep their balance on a rotating rod.)

Data set [2] relates to Mus musculus. The experiment in a line: Anticonvulsant activity in ip dosed CD1 mouse assessed as protection against subcutaneous pentylenetetrazole-induced seizures and measured after 4 hrs. The data set is classed as functional. To be noted: CD1, 4 h, read-out: MED. A digest of the protocol: (§2)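 Mice were screened after intraperitoneal doses of 30, 100 and 300 mg/kg in the maximal electroshock and subcutaneous pentylenetetrazole tests, examined at 0.5 and 4 h. The value recorded is the minimum dose showing activity. No activity up to 300 mg/kg is scored as absent.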

The test system of data set [3] is Mus musculus. The experiment in a line: Anticonvulsant activity in CD1 mouse assessed as protection against subcutaneous pentylenetetrazole-induced seizures at 300 mg/kg, ip and measured after 0.5 hrs. The data set is classed as functional, organism-based. The method in brief: as §2
The test system of data set [4] is Mus musculus. The experiment in a line: Anticonvulsant activity in ip dosed CD1 mouse assessed as time to peak effect on protection against 50 mA current-induced seizures. The data set is classed as functional. A digest of the protocol:
(§3)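 Median effective doses were quantified in the maximal electroshock, subcutaneous pentylenetetrazole and 6 Hz tests after intraperitoneal dosing in mice or oral dosing in rats, at the time of peak effect. ED50 values are reported with ranges in parentheses.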

The test system of data set [5] is Mus musculus. The experiment in a line: Anticonvulsant activity in ip dosed CD1 mouse assessed as time to peak effect on protection against subcutaneous pentylenetetrazole-induced seizures. It counts as functional. A digest of the protocol:
as §3

Data set [6] deals with Mus musculus. The experiment in a line: Anticonvulsant activity in ip dosed CD1 mouse assessed as time to peak effect on protection against 32 mA current-induced seizure by 6 Hz psychomotor seizure test. The data set is classed as functional. A digest of the protocol:
as §3

A short description of data set [7]: Neurotoxicity in ip dosed CD1 mouse assessed as time to peak effect by rotarod test. It counts as toxicity, organism-based. To be noted: in vivo.
The test system of data set [8] is Mus musculus. The experiment in a line: Anticonvulsant activity in ip dosed CD1 mouse assessed as protection against subcutaneous pentylenetetrazole-induced seizures. The data set is classed as functional. The method in brief: as §3
A short description of data set [9]: Neurotoxicity in ip dosed CD1 mouse model by rotarod test. It counts as toxicity, organism-based. To be noted: in vivo.
The nature of data set [10]: Protection index, ratio of TD50 for neurotoxicity in ip dosed CD1 mouse by rotarod test to ED50 for anticonvulsant activity in ip dosed CD1 mouse model of subcutaneous PTZ-induced seizures. To be noted: in vivo, read-out: Ratio TD50/ED50. The data set is classed as toxicity, organism-based.
Data set [11] relates to Mus musculus. The experiment in a line: Anticonvulsant activity in CD1 mouse assessed as protection against 50 mA current-induced seizure at 300 mg/kg, ip and measured after 0.5 hrs by maximal electroshock seizure test. The data set is classed as functional, organism-based. A digest of the protocol:
as §2
In general terms: The maximal electroshock test induces tonic seizures with an electrical stimulus.

For data set [12], the system named is Mus musculus. The experiment in a line: Anticonvulsant activity in CD1 mouse assessed as protection against 50 mA current-induced seizure at 300 mg/kg, ip and measured after 4 hrs by maximal electroshock seizure test. It counts as functional, organism-based. A digest of the protocol: as §2
Data set [13] in a line: Neurotoxicity in CD1 mouse at 300 mg/kg, ip and measured after 4 hrs hrs by rotarod test. To be noted: in vivo. It counts as toxicity, organism-based. A digest of the protocol: as §1
Data set [14] has as its system Mus musculus. The experiment in a line: Potency index, ratio of phenytoin ED50 to compound ED50 for anticonvulsant activity protection against subcutaneous pentylenetetrazole-induced seizures in ip dosed CD1 mouse. It counts as functional.

Turning to `CC(C)C1(C(C)C)NC(=O)N(CN2CCN(CCc3ccccc3)CC2)C1=O`, in [1], the minimal neurotoxic dose amounted to 300 mg/kg. For the same compound, the minimal effective dose in the data set on Mus musculus [2] turned out to be 100 mg/kg. Also, the MED entry with Mus musculus [3] was “inactive”. Further, the Time (in the data set on Mus musculus [4]; in the data set with Mus musculus [5]; in the data set with Mus musculus [6]; in data set [7]) was 4 h each time. Also, the ED50 (usually the dose at which the effect has come halfway, by size or by number of responders) in the data set with Mus musculus [8] worked out at 89.4 mg/kg. Moreover, the TD50 (in general, the dose at which the toxic effect under study appears in half of the subjects) in data set [9] was more than 200 mg/kg. For the same compound, in data set [10], the selectivity ratio is more than 2.23. For the same compound, the result with Mus musculus [11] and in the data set on Mus musculus [12] was inactive. Further, the Activity entry in data set [13] is reported as “Non-Toxic”. Further, in the data set on Mus musculus [14], the “Ratio ED50” value stood at 5.5.
